This is a sample that favours compounds with a hit; in the whole collection about 3.1% have one here.
RAM network inh – yeast RAM network inhibition. S. cerevisiae dse1pr::URA3 reporter, 5-FOA growth OD615, 2 d; analog-sensitive cbk1-as2 kinase mutant strain. inhibition, % at 50 µM. actives 1.8% (n = 190,000);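 active means inhibition above a set limit, 3 SD over mean compound inhibition, cut at about 8.4% in these data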;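 further: 0% = DMSO-only wells with no growth and 100% = 10 µM 1-NA-PP1 full growth; inhibition rescues growth on 5-FOA so higher OD means more RAM inhibition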
INS promoter inh – TRM-6 insulin promoter activity inhibition | inhibition, % at 2 µM | TRM-6 cells, insulin promoter-eGFP reporter, imaging; reporter expression induced with tamoxifen | actives 0.9% (n = 130,000);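 active means inhibition above the mean plus 3 SD, with well images judged a real hit on visual review, cut at about 60% in these data, passing the limit was not always enough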
Insulin prom up – MIN6 insulin promoter up-regulation. actives 0.3% (n = 190,000). AID 1625. z-score at 5 µM. MIN6 insulin promoter-GFP reporter, high-content imaging; hits give high values;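 active means z-score above 3 at 5 µM with at least 500 cells counted in the well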
Yeast growth inh – chemicals that inhibit yeast BB579 growth in restrictive medium (lifespan-shortening candidates) | S. cerevisiae BB579 growth, OD615, 48 h | inhibition, % at 10 µM | actives 0.51% (n = 140,000) | AID 804;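 active means inhibition above a set limit, 3 SD over the mean compound inhibition, cut at about 44% in these data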
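controls = amphotericin B 10 µg/mL, positive | assay system = DeaD yeast strain BB579 | schedule = 48 h compound exposure at 30 °C after 4 h preincubation | detection = OD615 turbidity measurement | medium = restrictive CSMM-D medium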
Yeast lifespan up – extends the lifespan of yeast. actives 0.68% (n = 130,000). S. cerevisiae growth with nicotinamide, OD615; deaD strain in restrictive glucose medium. inhibition of the nicotinamide effect, % at 10 µM;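 active means inhibition above a set limit, placed 3 SD over the median of all compounds, cut at about 26% in these data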;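 further: 0% = nicotinamide-treated wells and 100% = cells grown without nicotinamide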
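Assay system: engineered S. cerevisiae DeaD replicative-lifespan strain, galactose-grown log-phase cells; Buffer or medium: CSMM-D glucose medium, restrictive; Probe or stimulus: nicotinamide 1.5 mM; Compound: single dose 10 µM compound, 0.25% DMSO; Schedule: 4 h preincubation then 48 h treatment at 30 °C; Technique: OD615 measurement.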
RAM 5-FOA – RAM network inhibitors in efflux-deficient yeast. max inhibition, %. shares compounds with RAM network inh. AID 1305. S. cerevisiae efflux-deficient reporter strain, 5-FOA growth OD615, 2 days. 1,200 tested, under 10 active; call rule not given here;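 further: plate controls were vehicle for no effect and reference inhibitor for full effect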
Numbers without * were called inactive; . = no result given.

SMILES | RAM network inh | INS promoter inh | Insulin prom up | Yeast growth inh | Yeast lifespan up | RAM 5-FOA
Cc1ccc(/C=C/C2=NN(Cc3ccc(Cl)c(Cl)c3)C(=O)CC2)cc1 | 12.0* | . | 0.29 | -49.2 | -4.7 | 3.5
CCOC(=O)C(O)(c1ccc(NC(=O)c2ccc(Cl)c(Cl)c2)cc1)C(F)(F)F (stereo not drawn) | . | . | -0.27 | . | . | .
CCc1ccc(C2=NN(CCC(=O)N3CCC4(CC3)OCCO4)C(=O)CC2)cc1 | -0.7 | 20.0 | 0.44 | . | . | .
CC1CCc2c(sc3nc(CSc4n[nH]c(N)n4)[nH]c(=O)c23)C1 (stereo not drawn) | 11.7* | -33.3 | 0.01 | -27.2 | 1.4 | 2.8
CCOP(=O)(OCC)C(Nc1cccc(C(F)(F)F)c1)c1ccc(Br)cc1 (stereo not drawn) | 12.3* | -34.4 | -0.69 | -7.3 | 2.3 | 0.6
CCOP(=O)(OCC)C(O)c1cccnc1 (stereo not drawn) | . | . | -0.17 | . | . | .
COc1ccccc1OCC(=O)Nc1ccc(Cl)cc1C(=O)c1ccccc1 | 6.3 | -78.6 | 0.45 | -41.8 | 1.2 | .
CCC(C)(C)n1nnnc1C(c1cccs1)N1CC=C(c2ccc(F)cc2)CC1 (stereo not drawn) | 4.5 | -7.1 | -0.16 | -72.3 | 23.3 | .
